Molecules are shown by their SMILES. Active and inactive are the calls of the source. The calls are words filed in the database; no cut-off is given here. Bounds are passed on as bounds.

Common to all, as to format: functional, cell-based
What all share (settings): Homo sapiens

The subject of one assay is NCI-H358. Nature of the assay: Cytotoxicity against NCI-H358 cells assessed as cell survival by SRB assay. For orientation: The SRB assay estimates cell density from bound dye.
The test system of the next assay is HCT-116. Nature of the assay: Cytotoxicity against HCT116 cells assessed as cell survival by SRB assay.
For assay [1], the system named is K562. The experiment in a line: Cytotoxicity against K562 cells assessed as cell survival by MTT assay. The essentials:
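Suspension leukemia cells seeded, 24 h, then 48 h treatment with compounds diluted from ethanol stock into medium. MTT added (final 500 µg/ml), 3 h at 37 °C. Medium removed, formazan dissolved in DMSO, absorbance at 570 nm. Survival relative to solvent-treated controls; EC50 (concentration giving 50% survival) by non-linear regression; minimum of three experiments.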
A general note: Formazan colour is commonly taken as a measure of viable cells.

The test system of assay [2] is K562. Nature of the assay: Induction of apoptosis in K562 cells assessed as DNA fragmentation after 18 hrs by agarose gel electrophoresis. The procedure, abridged:
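Cells in 100-mm dishes exposed to various concentrations for 18 h. Lysed in 50 mM Tris-HCl pH 7.5, 20 mM EDTA, 1% NP-40 for 5 min at 4 °C. SDS added (final 1%) for 1 h at 56 °C, then proteinase K (final 2.5 µg/µl) for 2 h at 37 °C. DNA precipitated with ammonium acetate (final 5 M) and ethanol. 5 µg run on 2% agarose gel.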

Regarding `CCCCCCCCCCCCCC[C@@H](O)[C@@H](O)[C@H](CO)n1cc(CCCCCC)nn1`, the results for the EC50 in the assay with NCI-H358, with HCT-116 and in the assay with K562 [1] were 13.7 µM, 12 µM and 12.6 µM, respectively.
`CCCCCCCCCCCCC/C=C/[C@@H](O)[C@H](CO)n1cc(CCCCCCCCCCCCC)nn1`: the EC50 in the assay on NCI-H358, with HCT-116 and in the assay on K562 [1] was above 50 µM each time.
For the compound `CCCCCCCCCCCCC/C=C/[C@@H](O)[C@H](CO)NC(C)=O`, the EC50 stood at 19.6 µM with NCI-H358, 24.5 µM in the assay on HCT-116 and 35.1 µM in the assay with K562 [1].
Taken in the same sequence, the figures for `CCCCCCCCCCCCC/C=C/[C@@H](O)[C@H](CO)n1cc(CCC)nn1` were 15.7 µM, 16 µM and 13 µM.
The matching figures for `CCCCCCCCCCCCC/C=C/[C@@H](O)[C@H](CO)n1cc(CCCCCCCCCCCCCCCCCCCCCCCC)nn1`: above 50 µM, above 50 µM and above 50 µM.
Take `CCCCCCCCCCCCCC[C@@H](O)[C@@H](O)[C@H](CO)n1cc(CCCC)nn1`: the EC50 is 12.9 µM with NCI-H358, 12.9 µM in the assay on HCT-116 and 14.5 µM in the assay with K562 [1]. In addition, the result in the assay with K562 [2] was Active.
For `CCCCCCCCCCCCCC[C@@H](O)[C@@H](O)[C@H](CO)n1cc(CCCCCCCCCCCCC)nn1`, the EC50 in the assay with NCI-H358, in the assay with HCT-116 and in the assay on K562 [1] was above 50 µM each time.
Turning to `CCCCCCCCCCCCCC[C@@H](O)[C@@H](O)[C@H](CO)n1cc(CCC)nn1`, the values for the EC50 with NCI-H358, with HCT-116 and with K562 [1] were 13.2 µM, 13.9 µM and 14.9 µM, respectively.
Regarding `CCCCCCCCCCCCCCCCCCCCCCCCc1cn([C@@H](CO)[C@H](O)[C@H](O)CCCCCCCCCCCCCC)nn1`, the EC50 in the assay with NCI-H358, with HCT-116 and in the assay on K562 [1] was above 50 µM each time.
With `CCCCCCCCCCCCC/C=C/[C@@H](O)[C@H](CO)n1cc(CCCC)nn1`, the EC50 with NCI-H358 stood at 13.6 µM; in the assay with HCT-116 it was 12.9 µM; in the assay with K562 [1], 12.3 µM. Further, the result with K562 [2] was Active.
Regarding `CCCCCCCCCCCCC/C=C/[C@@H](O)[C@H](CO)n1cc(CCCCCC)nn1`, the EC50 in the assay with NCI-H358 worked out at 12.8 µM; in the assay on HCT-116, 12.5 µM; in the assay on K562 [1], 8.2 µM.

Broadly, the EC50 is the concentration that produces a half-maximal response.

The values are drawn from ChEMBL document CHEMBL1140649, “Design, synthesis, and preliminary biological evaluation of a novel triazole analogue of ceramide” (Bioorg Med Chem Lett, 2007).
